Data published in ChEMBL document CHEMBL4680062, “Structure-property studies of an imidazoquinoline chemotype with antitrypanosomal activity” (RSC Med Chem, 2020).

How the values were obtained:
[1] = Intrinsic clearance in human liver microsomes by LC/MS/MS analysis; type: ADME, Microsome; details: read-out: CLH
[2] = 1-Octanol-aquoues buffer distribution coefficient, log D of compound at pH 7.4 by UPLC-MS based shake flask method; type: physicochemical; details: 1-octanol/aqueous buffer
[3] = Intrinsic clearance in Han Wistar rat hepatocytes assessed per million cells at 1 uM by LC/MS/MS analysis; type: ADME, cell-based, Hepatocyte; details: read-out: CLH
[4] = Tmax in NMRI mouse at 10 mg/kg, ip measured up to 24 hrs by LC/MS/MS analysis; type: ADME, organism-based; details: in vivo
Summary of the method: (§1)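 Female NMRI mice (n=3) dosed IP at a target of 10 mg/kg. Vehicle: 1% DMSO and 99% of a 20% Captisol solution in water. Drug levels measured in peripheral blood.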

[5] = Ratio of drug level in brain to plasma in NMRI mouse at 10 mg/kg, ip measured up to 24 hrs by LC/MS/MS analysis; type: ADME, organism-based; details: brain and plasma, read-out: BPR
[6] = Cmax in NMRI mouse at 10 mg/kg, ip measured up to 24 hrs by LC/MS/MS analysis; type: ADME, organism-based; design: route intraperitoneal, dose 10 mg/kg, time <=24; details: in vivo; summary of the method: as §1
[7] = Half life in NMRI mouse at 10 mg/kg, ip measured up to 24 hrs by LC/MS/MS analysis; type: ADME, organism-based; details: in vivo; summary of the method: as §1
[8] = Drug exposure in NMRI mouse brain at 10 mg/kg, ip measured after 4 hrs by LC/MS/MS analysis; type: ADME, organism-based; details: in vivo
[9] = AUC in NMRI mouse at 10 mg/kg, ip measured up to 24 hrs by LC/MS/MS analysis; type: ADME, organism-based; design: route intraperitoneal, dose 10 mg/kg, time <=24; details: in vivo; summary of the method: as §1
[10] = Drug exposure in NMRI mouse blood at 10 mg/kg, ip measured after 4 hrs by LC/MS/MS analysis; type: ADME, organism-based; details: in vivo; summary of the method: as §1

microsomal CLint [1] [µL/min/mg] | logD [2] | hepatocyte CLint at 1 µM [3] [µL/min/1e6 cells] | Tmax [4] [min] | Kp at 24 h [5] | Cmax [6] [ng/mL] | half-life [7] [min] | Drug uptake [8] | AUC at 24 h [9] [ng·h/mL] | Drug uptake [10] | SMILES
3 | 0.1 | 1 | – | – | – | – | – | – | – | Cn1c(=O)n(C2CCNCC2)c2c3cc(-c4cn[nH]c4)ccc3ncc21
38 | 3 | 7.9 | 30 | 0.026 | 570 | 78 | Not Active | 920 | Not Active | Cn1c(=O)n(-c2ccc(C(C)(C)C#N)cc2)c2c3cc(-c4cn[nH]c4)ccc3ncc21
